According to article PMC4767637 (Journal of molecular biology, 2016):
Residue numbers refer to the chain shown, from its start. Numbers in names are those of the source.

B1: pSTAT3: Tyr-705-phosphorylated STAT3 (protein)
chain: GQANHPTAAVVTEKQQMLEQHLQDVRKRVQDLEQKMKVVENLQDDFDFNYKTLKSQGDMQDLNGNNQSVTRQKMQQLEQMLTALDQMRRSIVSELAGLLSAMEYVQKTLTDEELADWKRRQQIACIGGPPNICLDRLENWITSLAESQLQTRQQIKKLEELQQKVSYKGDPIVQHRPMLEERIVELFRNLMKSAFVVERQPCMPMHPDRPLVIKTGVQFTTKVRLLVKFPELNYQLKIKVCIDKDSGDVAALRGSRKFNILGTNTKVMNMEESNNGSLSAEFKHLTLREQRCGNGGRANCDASLIVTEELHLITFETEVYHQGLKIDLETHSLPVVVISNICQMPNAWASILWYNMLTNNPKNVNFFTKPPIGTWDQVAEVLSWQFSSTTKRGLSIEQLTTLAEKLLGPGVNYSGCQITWAKFCKENMAGKGFSFWVWLDNIIDLVKKYILALWNEGYIMGFISKERERAILSTKPPGTFLLRFSESSKEGGVTFTWVEKDISGKTQIQSVEPYTKQQLNNMSFAEIIMGYKIMDATNILVSPLVYLYPDIPKEEAFGKYCRPESQEHPEADPGSAAPYLKTKFI
modifications: phosphotyrosine at 705; left off: His6, C-terminal, state not stated
B2: I568F: HIES associated STAT3 mutation in the LD (protein)
chain: B1 chain with I442F
modifications: left off: His6, C-terminal, state not stated

Assays:
[1] = test system: pSTAT3 homodimer; assay: van't Hoff analysis of pSTAT3 monomer-dimer equilibrium by HMQC; format: binding, human; conditions: 25-45 °C, 700 MHz
Summary of the method: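 His-tagged pSTAT3 (127-711), co-expressed with tyrosine kinase in E. coli TKB1, deuterated with Ile Cδ1 methyl 13CH3 labeling, in deuterated 10 mM MES pH 5.5, 2 mM TCEP, 0.03% sodium azide, 100% D2O. 2D 1H-13C HMQC at 700 MHz at 25, 30, 32, 34, 36, 38, 40 and 45 °C. Keq is the population ratio of exchanging species (a) and (b); ΔH0 and ΔS0 come from a linear fit of ln(Keq) vs 1/T.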

[2] = test system: pSTAT3 homodimer; assay: NMR CSP of pSTAT3 dimer versus uSTAT3; format: binding, human; conditions: 2D 13C-1H HMQC, 25 °C
[3] = test system: pSTAT3; assay: 13C SQ-CPMG relaxation dispersion; set-up: species or system human; conditions: 35 °C, 600 and 700 MHz, ~170 μM pSTAT3
[4] = test system: I568F STAT3; assay: NMR CSP of I568F STAT3 relative to WT; set-up: species or system human; conditions: 2D 13C-1H HMQC Ile spectra

Molecule	ΔS° of monomer-dimer equilibrium (I568 and I654) ([1]; residues I568 (LD) and I654 (SH2)) [cal/mol•K]	ΔS° of monomer-dimer equilibrium (I653 and I711) ([1]; residues I653 and I711) [cal/mol•K]	CSPs of pSTAT3 dimer [2]	change in Rex of I568, pSTAT3 dimer versus pY904-bound uSTAT3 [3]	CSP of I568F mutant relative to WT [4]
B1	47.0 ± 3.7	42.2 ± 1.6	Additional CSPs unique to pSTAT3 were observed at I653 and I711	Larger increases in the Rex of I568 were observed for the dimeric pSTAT3 than for pY904-bound uSTAT3	
B2					significant CSP relative to WT protein in all structured domains of STAT3, from the CCD to SH2
